Assay results of several laboratories.
Cell line: CAKI-1
Effect on: cell growth or viability

O=C1Nc2ccccc2C1=NNc1nnc2n1N=C(c1ccccc1)CS2 has an inhibition of 21% (SRB; 10 µM).
For S=C([S][Au-][P+](CCCCCC[P+]([Au-][S]C(=S)n1cccn1)(c1ccccc1)c1ccccc1)(c1ccccc1)c1ccccc1)n1cccn1, the GI50 was 7150 nM.
[Cl-].[Cl-].[Ti+4].c1cc[cH-]c1.c1cc[cH-]c1 gave an IC50 of > 200000 nM (XTT; 24 h).
The GI50 of COc1ccc(C(=O)/C=C/c2cc3c(cc2Br)OCO3)cc1S(N)(=O)=O is reported as 4600 nM (SRB; 48 h).
For CC(=O)OC[C@H]1O[C@@H]([S-])[C@H](OC(C)=O)[C@@H](OC(C)=O)[C@@H]1OC(C)=O.CCP(CC)CC.[Au+], the IC50 was 2290 nM (resazurin).
With COc1cc(Nc2nccc(-c3cnn4nc(OC)ccc34)n2)cc(C(F)(F)F)c1 the IC50 was 310 nM (ATP luminescence).
Cc1cc(C)n(C(=S)[S][Au][PH](CCCCCC[PH]([Au][S]C(=S)n2nc(C)cc2C)(c2ccccc2)c2ccccc2)(c2ccccc2)c2ccccc2)n1 has a GI50 of 2160 nM.
With COc1ccc(-c2ccc(-c3ccc(C(=N)N)nc3)s2)cc1Cl the GI50 was 1740 nM.
With CC(C)C[C@H](NC(=O)[C@H](Cc1ccccc1)NC(=O)c1cnccn1)B(O)O the IC50 was 10 nM (ATP luminescence).
COc1ccc(C(=O)/C=C/c2cccc(Cl)c2Cl)cc1S(N)(=O)=O has an inhibition of 106% (SRB; 10 µM).
For COc1ccc(-c2ccc(-c3ccc(C(=N)N)nc3)s2)cc1, the GI50 was 1640 nM.
